Results: ChEMBL document CHEMBL1148598, “Rational design and enantioselective synthesis of (1R,4S,5R,6S)-3-azabicyclo[3.3.0]octane-4,6-dicarboxylic acid - a novel inhibitor at human glutamate transporter subtypes 1, 2, and 3” (J Med Chem, 2006)

Columns and labels:
[1] = target: Glutamate receptor ionotropic, kainate; assay: Displacement of [3H]KAIN from kainate receptor in rat brain; assay type: tissue-based
Method in brief: (§1)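 Radioligand binding used rat brain membranes prepared by the Ransom and Stec method. Ligands were 5 nM [³H]AMPA for AMPA sites, 5 nM [³H]KAIN for kainate sites and 2 nM [³H]CGP 39653 for NMDA sites, and the value is reported as IC50.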

[2] = target: Excitatory amino acid transporter 1 (Homo sapiens, UniProt P43003); assay: Activity against human EAAT1 transfected in HEK293 cells; assay type: cell-based
Chain of Excitatory amino acid transporter 1 (P43003 whole entry): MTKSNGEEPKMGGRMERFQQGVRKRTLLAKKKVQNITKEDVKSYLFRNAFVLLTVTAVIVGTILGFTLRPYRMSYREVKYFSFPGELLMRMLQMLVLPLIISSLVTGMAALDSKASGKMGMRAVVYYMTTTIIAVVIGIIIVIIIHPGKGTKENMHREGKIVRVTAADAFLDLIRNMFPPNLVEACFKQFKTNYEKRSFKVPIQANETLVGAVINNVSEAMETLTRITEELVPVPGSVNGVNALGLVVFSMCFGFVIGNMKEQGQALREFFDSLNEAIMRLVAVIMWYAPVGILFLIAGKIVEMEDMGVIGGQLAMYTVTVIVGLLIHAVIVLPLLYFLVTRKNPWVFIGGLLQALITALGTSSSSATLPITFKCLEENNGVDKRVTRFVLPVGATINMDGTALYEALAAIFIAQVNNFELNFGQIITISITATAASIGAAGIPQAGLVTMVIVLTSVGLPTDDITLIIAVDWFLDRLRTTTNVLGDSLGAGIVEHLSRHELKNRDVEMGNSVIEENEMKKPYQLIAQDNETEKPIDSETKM
Method in brief: (§2)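 HEK293 lines stably expressing the human transporter were grown on poly-D-lysine plates in DMEM with 10% dialyzed FBS, pen/strep and 1 mg/mL G-418. After 16-24 h, cells were put in Krebs buffer (pH 7.4) containing inhibitor and loaded with FMP dye for 30 min at 37 °C. Plates were read at 30 °C (ex 530/em 560 nm) up to 1 min after adding 30 µM Glu. Runs were in triplicate, ≥3 times. IC50 was converted to Ki by Cheng-Prusoff.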

[3] = target: Metabotropic glutamate receptor 2 (Homo sapiens, UniProt Q14416); assay: Activity against mGluR2
Chain of Metabotropic glutamate receptor 2 (Q14416 whole entry): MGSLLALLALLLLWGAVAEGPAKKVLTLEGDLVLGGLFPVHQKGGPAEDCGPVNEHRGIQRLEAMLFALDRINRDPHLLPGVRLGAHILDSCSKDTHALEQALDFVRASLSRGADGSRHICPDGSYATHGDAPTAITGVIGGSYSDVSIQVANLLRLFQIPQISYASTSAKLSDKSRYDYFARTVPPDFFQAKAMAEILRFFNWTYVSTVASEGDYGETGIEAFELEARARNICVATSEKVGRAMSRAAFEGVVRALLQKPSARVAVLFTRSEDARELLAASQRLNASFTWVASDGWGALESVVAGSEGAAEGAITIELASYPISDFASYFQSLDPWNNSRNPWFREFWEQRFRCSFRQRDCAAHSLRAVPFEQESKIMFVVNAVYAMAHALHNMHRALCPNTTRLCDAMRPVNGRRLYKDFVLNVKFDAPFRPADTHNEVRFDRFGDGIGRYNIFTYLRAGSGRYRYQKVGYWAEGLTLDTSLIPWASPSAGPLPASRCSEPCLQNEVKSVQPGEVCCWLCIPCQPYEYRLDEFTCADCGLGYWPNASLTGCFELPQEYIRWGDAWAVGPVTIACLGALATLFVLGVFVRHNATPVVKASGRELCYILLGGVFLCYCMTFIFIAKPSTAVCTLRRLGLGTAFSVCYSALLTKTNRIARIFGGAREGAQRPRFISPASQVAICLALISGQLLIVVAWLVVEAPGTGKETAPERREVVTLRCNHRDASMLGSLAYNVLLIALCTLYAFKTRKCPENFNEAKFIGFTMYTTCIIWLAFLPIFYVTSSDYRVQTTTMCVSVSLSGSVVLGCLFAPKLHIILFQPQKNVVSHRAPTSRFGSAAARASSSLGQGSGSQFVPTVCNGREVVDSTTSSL

[4] = target: Metabotropic glutamate receptor 1 (Homo sapiens, UniProt Q13255); assay: Activity against mGluR1
Chain of Metabotropic glutamate receptor 1 (Q13255 whole entry): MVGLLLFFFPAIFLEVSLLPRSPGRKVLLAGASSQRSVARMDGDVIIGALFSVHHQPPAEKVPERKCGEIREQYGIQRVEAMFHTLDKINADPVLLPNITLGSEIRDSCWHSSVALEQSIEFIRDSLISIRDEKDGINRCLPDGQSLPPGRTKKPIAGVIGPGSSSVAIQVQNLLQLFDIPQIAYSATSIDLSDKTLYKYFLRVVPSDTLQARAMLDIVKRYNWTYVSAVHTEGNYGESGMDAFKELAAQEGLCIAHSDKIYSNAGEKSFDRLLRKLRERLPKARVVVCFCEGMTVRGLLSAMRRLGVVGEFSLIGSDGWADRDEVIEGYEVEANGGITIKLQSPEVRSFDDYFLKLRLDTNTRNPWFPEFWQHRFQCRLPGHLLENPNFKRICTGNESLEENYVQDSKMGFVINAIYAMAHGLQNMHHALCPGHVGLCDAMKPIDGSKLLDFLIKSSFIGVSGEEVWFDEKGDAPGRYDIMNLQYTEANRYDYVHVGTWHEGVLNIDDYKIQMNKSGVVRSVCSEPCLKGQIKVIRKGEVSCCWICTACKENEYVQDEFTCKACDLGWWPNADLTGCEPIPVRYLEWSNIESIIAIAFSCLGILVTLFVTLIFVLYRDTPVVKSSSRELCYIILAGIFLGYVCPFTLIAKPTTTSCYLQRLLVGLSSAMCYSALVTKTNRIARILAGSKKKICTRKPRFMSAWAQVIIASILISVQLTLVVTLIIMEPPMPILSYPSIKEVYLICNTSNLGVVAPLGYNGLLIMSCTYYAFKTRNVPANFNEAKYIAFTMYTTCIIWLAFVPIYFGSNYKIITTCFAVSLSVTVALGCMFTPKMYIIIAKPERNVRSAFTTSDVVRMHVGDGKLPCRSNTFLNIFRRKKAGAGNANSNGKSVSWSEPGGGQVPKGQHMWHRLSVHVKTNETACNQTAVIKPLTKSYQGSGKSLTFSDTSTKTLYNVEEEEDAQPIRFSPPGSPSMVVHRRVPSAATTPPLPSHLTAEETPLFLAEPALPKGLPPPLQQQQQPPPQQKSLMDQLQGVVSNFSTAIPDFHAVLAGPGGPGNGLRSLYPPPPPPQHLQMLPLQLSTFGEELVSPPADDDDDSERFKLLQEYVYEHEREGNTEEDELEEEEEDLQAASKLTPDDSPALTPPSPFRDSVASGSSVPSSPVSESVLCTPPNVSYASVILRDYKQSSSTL

[5] = target: T1, Excitatory amino acid transporter 3 (Homo sapiens, UniProt P43005); assay: Activity against human EAAT3 transfected in HEK293 cells; assay type: cell-based; method in brief: as §2
T1 sequence (P43005 whole entry): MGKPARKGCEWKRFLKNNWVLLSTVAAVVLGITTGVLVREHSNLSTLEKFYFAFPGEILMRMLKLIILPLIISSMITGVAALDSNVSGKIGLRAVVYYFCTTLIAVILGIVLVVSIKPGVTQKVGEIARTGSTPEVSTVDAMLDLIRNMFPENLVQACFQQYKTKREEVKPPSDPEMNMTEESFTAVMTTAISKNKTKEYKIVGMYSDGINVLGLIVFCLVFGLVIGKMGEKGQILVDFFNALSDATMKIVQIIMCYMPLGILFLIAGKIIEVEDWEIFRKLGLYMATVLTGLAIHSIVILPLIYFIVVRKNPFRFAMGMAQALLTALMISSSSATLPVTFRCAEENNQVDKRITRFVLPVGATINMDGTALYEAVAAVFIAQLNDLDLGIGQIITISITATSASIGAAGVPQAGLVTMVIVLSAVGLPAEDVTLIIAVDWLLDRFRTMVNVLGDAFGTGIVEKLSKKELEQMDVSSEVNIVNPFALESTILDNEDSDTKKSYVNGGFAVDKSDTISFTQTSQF

[6] = target: Excitatory amino acid transporter 2 (Homo sapiens, UniProt P43004); assay: Activity against human EAAT2 transfected in HEK293 cells; assay type: cell-based; method in brief: as §2
Chain of Excitatory amino acid transporter 2 (P43004 whole entry): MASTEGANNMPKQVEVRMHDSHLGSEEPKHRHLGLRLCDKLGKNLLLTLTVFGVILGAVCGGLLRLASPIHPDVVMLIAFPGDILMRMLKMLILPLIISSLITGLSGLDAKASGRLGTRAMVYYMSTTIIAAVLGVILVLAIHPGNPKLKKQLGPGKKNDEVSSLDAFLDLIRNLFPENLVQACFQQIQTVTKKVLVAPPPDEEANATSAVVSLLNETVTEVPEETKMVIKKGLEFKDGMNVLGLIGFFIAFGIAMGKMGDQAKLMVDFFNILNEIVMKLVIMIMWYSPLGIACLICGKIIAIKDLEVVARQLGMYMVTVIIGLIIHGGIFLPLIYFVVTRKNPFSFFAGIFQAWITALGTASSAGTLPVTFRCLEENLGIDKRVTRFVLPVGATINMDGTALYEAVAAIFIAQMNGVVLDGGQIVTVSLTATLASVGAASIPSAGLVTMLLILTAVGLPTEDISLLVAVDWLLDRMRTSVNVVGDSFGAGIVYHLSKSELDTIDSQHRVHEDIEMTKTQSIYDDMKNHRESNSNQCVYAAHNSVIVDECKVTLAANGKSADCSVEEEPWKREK

[7] = target: Glutamate receptor ionotropic, AMPA (Rattus norvegicus, UniProt P19490+P19491+P19492+P19493); assay: Displacement of [3H]AMPA from AMPA receptor in rat brain; assay type: tissue-based; method in brief: as §1
Glutamate NMDA receptor = assay: Displacement of [3H]CGP-39653 from NMDA preferring iGlu receptor in rat brain; assay type: tissue-based

O=C(O)[C@H]1CC[C@H]2CN[C@H](C(=O)O)[C@H]21
IC50 [1]: 14 µM | Ki [2]: 127 µM | EC50 [3]: 1000 µM | EC50 [4]: > 1000 µM | Ki [5]: 46 µM | Ki [6]: 52 µM | IC50 [7]: > 100 µM | Ki (Glutamate NMDA receptor): 2.9 µM

O=C(O)[C@H]1CC2CC1[C@@H](C(=O)O)N2 (stereo partly specified)
Ki [2]: > 400 µM | Ki [5]: > 400 µM | Ki [6]: > 400 µM
